Measurements: ChEMBL document CHEMBL1131181, “Abasic analogues of TSAO-T as the first sugar derivatives that specifically inhibit HIV-1 reverse transcriptase” (J Med Chem, 1998)

Tests used:
[1] = system: CCRF-CEM; experiment: compound was tested for cytostatic concentration against mock infected cells of CEM cell line; assay type: functional; details: Homo sapiens
Summary of the method: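 Uninfected CEM cells at 250 000 cells/mL were cultured with compound dilutions for 4 days at 37 °C. CC₅₀ is the concentration that inhibits CEM cell proliferation by 50%.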

[2] = system: Human immunodeficiency virus 1; experiment: In vitro antiviral activity against HIV-1 (IIIB) in CEM (human leukemia) cells.; assay type: functional, organism-based; details: Human immunodeficiency virus 1, CCRF-CEM
Summary of the method: (§1)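 CEM cells at 250 000 cells/mL were infected with HIV-1(III_B) or HIV-2(ROD) at 100 CCID₅₀/mL, then added to compound dilutions. After 4 days at 37 °C, cultures were scored for syncytium formation. EC₅₀ is the concentration that inhibits syncytium formation by 50%.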

[3] = system: Human immunodeficiency virus 2; experiment: In vitro antiviral activity against HIV-2 (ROD) in CEM (human leukemia) cells.; assay type: functional, organism-based; details: Human immunodeficiency virus 2, CCRF-CEM; summary of the method: as §1
[4] = system: MT4; experiment: Cytostatic concentration test against mock infected human cells of MT-4 cell line; assay type: functional
Summary of the method: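 MT-4 cells at 5 × 10⁵ cells/mL, mock-infected, combined with compound dilutions and held 5 days at 37 °C. Viable cells were counted in a blood-cell-counting chamber after Trypan blue staining. CC₅₀ is the concentration that cuts the viable cell number by 50%.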

[5] = system: MT4; experiment: compound was tested for antiviral activity against HIV-2 ([…]) in MT-4 cell line, activity expressed as concentration required to protect 50% of the virus-infected cells against destruction by the virus.; assay type: functional, cell-based; details: Homo sapiens
[6] = system: Human immunodeficiency virus 1; experiment: compound was tested for antiviral activity against HIV-1 (3B) in MT-4 cell line, activity expressed as concentration required to protect 50% of the virus-infected cells against destruction by the virus.; assay type: functional, organism-based; details: Human immunodeficiency virus 1, MT4

Row | SMILES | EC50 [2] [µM] | EC50 [3] [µM] | EC50 [6] [µM] | CC50 [1] [µM] | CC50 [4] [µM] | EC50 [5] [µM]
1 | CSc1ccc(NC(=O)N[C@H]2O[C@H](CO[Si](C)(C)C(C)(C)C)[C@@]3(OS(=O)(=O)C=C3N)[C@H]2O[Si](C)(C)C(C)(C)C)cc1 | > 2 | > 2 | 4.2 | 6.4 | 17 | > 10
2 | CC(C)(C)[Si](C)(C)OC[C@H]1O[C@@H](NC(=O)NC(=O)c2ccccc2)[C@H](O[Si](C)(C)C(C)(C)C)[C@]12OS(=O)(=O)C=C2N | 7 | > 50 | 16 | 48 | 90 | > 50
3 | CC(C)(C)[Si](C)(C)OC[C@H]1O[C@@H](NC(=S)Nc2ccccc2)[C@H](O[Si](C)(C)C(C)(C)C)[C@]12OS(=O)(=O)C=C2N | > 2 | > 2 | > 2 | 4.1 | 3.7 | > 2
4 | COC(=O)c1ccccc1NC(=O)N[C@@H]1O[C@H](CO[Si](C)(C)C(C)(C)C)[C@@]2(OS(=O)(=O)C=C2N)[C@H]1O[Si](C)(C)C(C)(C)C | > 2 | > 2 | 3.1 | 3.8 | 17 | > 2
5 | CCNC(=O)N[C@@H]1O[C@H](CO[Si](C)(C)C(C)(C)C)[C@@]2(OS(=O)(=O)C=C2N)[C@H]1O[Si](C)(C)C(C)(C)C.CCNC(=O)N[C@H]1O[C@H](CO[Si](C)(C)C(C)(C)C)[C@@]2(OS(=O)(=O)C=C2N)[C@H]1O[Si](C)(C)C(C)(C)C | > 10 | > 10 | > 10 | 20 | 19 | > 10
6 | CC(C)(C)[Si](C)(C)OC[C@H]1O[C@H](NC(=O)NC(=O)c2ccccc2)[C@H](O[Si](C)(C)C(C)(C)C)[C@]12OS(=O)(=O)C=C2N | > 250 | > 250 | > 250 | 24 | > 250 | > 250
7 | CC(C)(C)[Si](C)(C)OC[C@H]1O[C@@H](n2ccc(=O)[nH]c2=O)[C@H](O[Si](C)(C)C(C)(C)C)C12OS(=O)(=O)C=C2N (stereo not given in full) |  |  | 0.18 |  | 13 | > 20
8 | COC(=O)c1ccccc1NC(=O)N[C@H]1O[C@H](CO[Si](C)(C)C(C)(C)C)[C@@]2(OS(=O)(=O)C=C2N)[C@H]1O[Si](C)(C)C(C)(C)C | 4.5 | > 10 | 5.3 | 22 | 26 | > 10
9 | Cc1cn([C@@H]2O[C@H](CO[Si](C)(C)C(C)(C)C)C3(OS(=O)(=O)C=C3N)[C@H]2O[Si](C)(C)C(C)(C)C)c(=O)[nH]c1=O (stereo not given in full) | 0.06 | > 20 | 0.06 |  | 14 | > 20
10 | CSc1ccc(NC(=O)N[C@@H]2O[C@H](CO[Si](C)(C)C(C)(C)C)[C@@]3(OS(=O)(=O)C=C3N)[C@H]2O[Si](C)(C)C(C)(C)C)cc1 | 5 | > 10 | 4.5 | 22 | 29 | > 10

The next lines start with results.

Row | EC50 [2] [µM] | EC50 [3] [µM] | EC50 [6] [µM] | SMILES | CC50 [1] [µM] | CC50 [4] [µM] | EC50 [5] [µM]
11 | 0.65 | > 10 | 0.89 | CC(=O)NC(=O)N[C@@H]1O[C@H](CO[Si](C)(C)C(C)(C)C)[C@@]2(OS(=O)(=O)C=C2N)[C@H]1O[Si](C)(C)C(C)(C)C | 15 | 26 | > 10
12 | > 6.4 | > 6.4 | 4.9 | CC(C)(C)[Si](C)(C)OC[C@H]1O[C@@H](OCc2ccccc2)[C@H](O[Si](C)(C)C(C)(C)C)[C@]12OS(=O)(=O)C=C2N | 11 | 12 | > 6.4
13 | 0.31 |  | 0.92 | CC(C)(C)[Si](C)(C)OC[C@H]1O[C@@H](N2CCC(=O)NC2=O)[C@H](O[Si](C)(C)C(C)(C)C)[C@]12OS(=O)(=O)C=C2N | 19 | 21 | > 2
14 | 90 | > 50 | 90 | CC(C)(C)[Si](C)(C)OC[C@H]1O[C@@H](NC(N)=O)[C@H](O[Si](C)(C)C(C)(C)C)[C@]12OS(=O)(=O)C=C2N | > 250 | > 250 | > 250
15 | 0.56 | > 6.5 | 0.59 | C=C(C)C(=O)NC(=O)N[C@@H]1O[C@H](CO[Si](C)(C)C(C)(C)C)[C@@]2(OS(=O)(=O)C=C2N)[C@H]1O[Si](C)(C)C(C)(C)C | 6.1 | 8.6 | > 6.5
16 | > 200 | > 200 | > 200 | CC(C)(C)[Si](C)(C)OC[C@H]1O[C@@H](N=[N+]=[N-])[C@H](O[Si](C)(C)C(C)(C)C)[C@]12OS(=O)(=O)C=C2N | > 200 | > 200 | > 200
17 |  |  | 21 | COC1OC(CO[Si](C)(C)C(C)(C)C)C2(OS(=O)(=O)C=C2N)C1O[Si](C)(C)C(C)(C)C (stereo not given) |  | > 200 | > 200
18 | 57 | > 50 | > 250 | CC(C)(C)[Si](C)(C)OC[C@H]1O[C@H](NC(N)=O)[C@H](O[Si](C)(C)C(C)(C)C)[C@]12OS(=O)(=O)C=C2N | 203 | > 250 | > 250
19 | > 10 | > 10 | 5.1 | CC(C)(C)[Si](C)(C)OC[C@H]1O[C@@H](NC(=O)Nc2ccccc2)[C@H](O[Si](C)(C)C(C)(C)C)[C@]12OS(=O)(=O)C=C2N | 10 | 14 | > 10
20 | > 8 | > 8 | > 8 | CC(=O)N[C@H]1O[C@H](CO[Si](C)(C)C(C)(C)C)[C@@]2(OS(=O)(=O)C=C2N)[C@H]1O[Si](C)(C)C(C)(C)C |  | 16 | > 8
21 | 0.65 | > 2 | 0.59 | CC(C)(C)[Si](C)(C)OC[C@H]1O[C@H](NC(=O)Nc2ccccc2)[C@H](O[Si](C)(C)C(C)(C)C)[C@]12OS(=O)(=O)C=C2N | 4.2 | 4.3 | > 2
22 | > 10 | > 10 | > 10 | CC(C)(C)[Si](C)(C)OC[C@H]1O[C@@H](N)[C@H](O[Si](C)(C)C(C)(C)C)[C@]12OS(=O)(=O)C=C2N | 16 | 21 | > 10
23 | > 6.5 | > 6.5 | > 1.3 | C=C(C)C(=O)NC(=O)N[C@H]1O[C@H](CO[Si](C)(C)C(C)(C)C)[C@@]2(OS(=O)(=O)C=C2N)[C@H]1O[Si](C)(C)C(C)(C)C | 6.4 | 2.7 | > 1.3
24 | 2.6 | > 8 | 2.6 | CC(=O)N[C@@H]1O[C@H](CO[Si](C)(C)C(C)(C)C)[C@@]2(OS(=O)(=O)C=C2N)[C@H]1O[Si](C)(C)C(C)(C)C |  | 13 | > 8
25 | > 6.4 | > 6.4 | 4.6 | CC(C)(C)[Si](C)(C)OC[C@H]1O[C@@H](OCc2ccccc2)[C@H](O[Si](C)(C)C(C)(C)C)[C@@]12OS(=O)(=O)C=C2N | 11 | 13 | > 6.4
